The source made the active and inactive calls. No cut-off for these calls is given here.
How the values were obtained:
[1] = target: T1, D(2) dopamine receptor (Homo sapiens, UniProt P14416); assay: Agonist activity at human recombinant D2 receptor expressed in HEK293 cells by FLIPR assay; assay type: functional, cell-based
How it was run: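 Calcium flux (FLIPR) in HEK-293 cells coexpressing recombinant human D2L with chimeric Gqo5. Efficacy is the maximal response relative to 10 µM dopamine (100%). EC50 is the concentration giving half-maximal stimulation. Values are means (SEM, n ≥ 3).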

[2] = target: T1, D(2) dopamine receptor; assay: Displacement of [125I]PIPAT from human recombinant D2L receptor expressed in HEK293 cells
[3] = target: T2, D(4) dopamine receptor (Homo sapiens, UniProt P21917); assay: Displacement of [3H]A-369508 from human recombinant D4.4 receptor expressed in HEK293 cell membrane; assay type: cell membranes
T2 sequence (P21917 whole entry): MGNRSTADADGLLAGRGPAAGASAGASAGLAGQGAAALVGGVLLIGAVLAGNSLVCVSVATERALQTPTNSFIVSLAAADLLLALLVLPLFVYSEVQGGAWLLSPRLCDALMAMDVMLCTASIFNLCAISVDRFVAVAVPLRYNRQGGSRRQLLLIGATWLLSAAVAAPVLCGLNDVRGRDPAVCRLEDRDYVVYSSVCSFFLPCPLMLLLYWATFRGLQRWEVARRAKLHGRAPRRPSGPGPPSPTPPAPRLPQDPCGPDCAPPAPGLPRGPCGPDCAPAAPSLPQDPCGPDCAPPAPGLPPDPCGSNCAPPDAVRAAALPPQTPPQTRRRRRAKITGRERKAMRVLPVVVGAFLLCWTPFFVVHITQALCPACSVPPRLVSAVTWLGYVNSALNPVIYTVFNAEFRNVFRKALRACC
How it was run: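 Competition binding against the D4-selective agonist radioligand [3H]-A-369508, using membranes from HEK-293 cells engineered to express human D4.4. Mean values (SEM, n ≥ 4).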

[4] = tested on: Rattus norvegicus; assay: Activity against penile erection in Wistar rat at 0.1 umol/kg, sc; assay type: functional
How it was run: (§1)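 Male Wistar rats, dosed subcutaneously, were weighed and adapted to a red-lit testing room for 60 min; experiments ran between 9:00 a.m. and 3:00 p.m. Erections were counted by direct observation for 60 min after dosing. The share of animals with one or more erections was reported as incidence (percent), n = 8-30 rats.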

[5] = target: T2, D(4) dopamine receptor; assay: Activity at human recombinant D4.4 receptor expressed in HEK293 cells by FLIPR assay; assay type: functional, cell-based
[6] = target: T1, D(2) dopamine receptor; assay: Antagonist activity at human recombinant D2 receptor expressed in HEK293 cells by FLIPR assay; assay type: functional, cell-based
[7] = target: D(4) dopamine receptor (Homo sapiens) (UniProt P21917); assay: Agonist activity at human recombinant D4.4 receptor expressed in HEK293 cells by FLIPR assay relative to dopamine
[8] = tested on: Mustela putorius furo; assay: Emetic activity in ferret at 0.03 to 3 umol/kg, sc; assay type: functional, organism-based
[9] = Bioavailability in rat at 1 mg/kg, sc; assay type: ADME, organism-based; details: in vivo
How it was run: (§2)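 Pharmacokinetics in rat and dog after a 1 mg/kg dose given subcutaneously or orally. Oral bioavailability (F, %), volume of distribution (Vβ, L/kg) and half-life (T1/2, h) were determined.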

[10] = tested on: Canis familiaris; assay: Volume of distribution in dog at 1 mg/kg, sc; assay type: ADME, organism-based, Canis lupus familiaris; parameters: dose 1 mg/kg, route subcutaneous; details: in vivo; how it was run: as §2
[11] = tested on: Mus musculus; assay: Lowering of hypothermia in mouse at 10 umol/kg by Irvin test; assay type: functional, organism-based
[12] = Half life in dog at 1 mg/kg, po; assay type: ADME, organism-based, Canis lupus familiaris; parameters: dose 1 mg/kg, route oral; details: in vivo; how it was run: as §2
[13] = Half life in rat at 1 mg/kg, po; assay type: ADME, organism-based; parameters: dose 1 mg/kg, route oral; details: in vivo; how it was run: as §2
[14] = tested on: Rattus norvegicus; assay: Activity against penile erection in Wistar rat at 0.03 umol/kg, sc; assay type: functional; how it was run: as §1
[15] = tested on: Rattus norvegicus; assay: Volume of distribution in rat at 1 mg/kg, sc; assay type: ADME, organism-based; parameters: dose 1 mg/kg, route subcutaneous; details: in vivo; how it was run: as §2
[16] = Bioavailability in rat at 1 mg/kg, po; assay type: ADME, organism-based; details: in vivo; how it was run: as §2
[17] = Half life in rat at 1 mg/kg, sc; assay type: ADME, organism-based; parameters: dose 1 mg/kg, route subcutaneous; details: in vivo; how it was run: as §2
[18] = tested on: Mus musculus; assay: Lowering of piloerection in mouse at 10 umol/kg by Irvin test; assay type: functional, organism-based
[19] = tested on: Mus musculus; assay: Lowering of hypoactivity in mouse at 10 umol/kg by Irvin test; assay type: functional, organism-based
[20] = species on record: Canis familiaris; assay: Prolongation of canine cardiac Purkinje fiber repolarization; assay type: functional, Canis lupus familiaris
[21] = Bioavailability in dog at 1 mg/kg, po; assay type: ADME, organism-based, Canis lupus familiaris; details: in vivo; how it was run: as §2
[22] = tested on: Mus musculus; assay: Lowering of ptosis in mouse at 10 umol/kg by Irvin test; assay type: functional, organism-based
[23] = tested on: Rattus norvegicus; assay: Inhibition of (E)-1-(4-chlorophenyl)-3-(4-pyridin-2-ylpiperazin-1-yl)propan-1-one O-methyloxime-induced erectogenic effect in Wistar rat at 3 umol/kg, ip; assay type: functional, organism-based
[24] = tested on: Rattus norvegicus; assay: Activity against penile erection in Wistar rat at 0.3 umol/kg, sc; assay type: functional; how it was run: as §1
[25] = tested on: Rattus norvegicus; assay: Inhibition of (E)-1-(4-chlorophenyl)-3-(4-pyridin-2-ylpiperazin-1-yl)propan-1-one O-methyloxime-induced erectogenic effect in Wistar rat at 1 umol/kg, ip; assay type: functional, organism-based
[26] = tested on: Rattus norvegicus; assay: Activity against penile erection in Wistar rat at 1.0 umol/kg, sc; assay type: functional; how it was run: as §1
[27] = tested on: Rattus norvegicus; assay: Inhibition of (E)-1-(4-chlorophenyl)-3-(4-pyridin-2-ylpiperazin-1-yl)propan-1-one O-methyloxime-induced erectogenic effect in Wistar rat at 10 umol/kg, ip; assay type: functional, organism-based

T1 sequence (P14416 whole entry): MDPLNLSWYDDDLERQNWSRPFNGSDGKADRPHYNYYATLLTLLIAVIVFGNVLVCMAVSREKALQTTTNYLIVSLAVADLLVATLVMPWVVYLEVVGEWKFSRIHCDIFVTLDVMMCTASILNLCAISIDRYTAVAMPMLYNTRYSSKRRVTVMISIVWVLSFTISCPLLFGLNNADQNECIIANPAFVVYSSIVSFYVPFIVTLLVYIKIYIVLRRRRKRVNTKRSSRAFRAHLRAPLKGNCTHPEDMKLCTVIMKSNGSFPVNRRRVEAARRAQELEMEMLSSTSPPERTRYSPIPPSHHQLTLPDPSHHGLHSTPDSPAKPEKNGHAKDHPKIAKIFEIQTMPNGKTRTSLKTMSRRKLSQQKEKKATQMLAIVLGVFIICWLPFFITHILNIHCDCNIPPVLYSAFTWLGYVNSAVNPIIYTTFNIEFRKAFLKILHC

Row | SMILES | EC50 [1] | Ki [2] | Ki [3] | EC50 [5] | IC50 [6] | other results
1 | CO/N=C(\CCN1CCN(c2ccccn2)CC1)c1ccc(C)c(C)c1 | > 10000 nM | 137 nM | 27.5 nM | 108 nM | > 10000 nM | Activity [4]: 68%
2 | CO/N=C(/CCCN1CCN(c2ccccn2)CC1)c1ccc(F)cc1 | 366 nM | – | – | 33.5 nM | > 10000 nM | Efficacy [7]: 65%
3 | CO/N=C(\CCN1CCN(c2ccccn2)CC1)c1ccc(Cl)cc1 | > 10000 nM | 63.8 nM | 38.2 nM | 37.6 nM | > 10000 nM | Activity [8]: inactive; bioavailability [9]: 94.8%; Vbeta [10]: 4.8 L/kg; Activity [11]: Active; half-life [12]: 6.2 h; half-life [13]: 2.3 h; Activity [14]: 85%; Vbeta [15]: 4.3 L/kg; bioavailability [16]: 16.3%; half-life [17]: 1.9 h; Activity [18]: Active; Activity [19]: Active; Activity [20]: 14.7%; bioavailability [21]: 39.8%; Activity [22]: Active
4 | CN1CCN(C2=Nc3cc(Cl)ccc3Nc3ccccc32)CC1 | – | – | – | – | – | Activity [23]: Active
5 | CO/N=C(\CCN1CCN(c2ccccn2)CC1)c1ccc(Cl)c(Cl)c1 | > 10000 nM | 64.5 nM | 6.4 nM | 542 nM | > 10000 nM | Activity [24]: 76%
6 | CO/N=C(\CCN1CCN(c2ccccn2)CC1)c1cc(F)cc(F)c1 | > 10000 nM | 132 nM | 110 nM | 37.2 nM | > 10000 nM | Activity [4]: 68%
7 | O=C(CCCN1CCC(O)(c2ccc(Cl)cc2)CC1)c1ccc(F)cc1 | – | – | – | – | – | Activity [25]: Active
8 | O/N=C(\CCN1CCN(c2ccccn2)CC1)c1ccccc1 | > 10000 nM | 257 nM | 25.4 nM | 4.4 nM | > 10000 nM | bioavailability [9]: 68.1%; Vbeta [10]: 1.8 L/kg; Vbeta [15]: 1 L/kg; bioavailability [16]: 0%; half-life [17]: 0.8 h; Activity [24]: 60%; bioavailability [21]: 0%
9 | CO/N=C(\CCN1CCN(c2ccccn2)CC1)c1ccc(F)c(Cl)c1 | > 10000 nM | 171 nM | 71.2 nM | 148 nM | > 10000 nM | Vbeta [10]: 3.8 L/kg; half-life [12]: 6.1 h; Activity [26]: 85%; Vbeta [15]: 8.2 L/kg; bioavailability [16]: 18.6%; bioavailability [21]: 42.9%
10 | CO/N=C(\CCN1CCN(c2ccccn2)CC1)c1ccc(F)cc1 | > 10000 nM | 168 nM | 14.2 nM | 48.8 nM | > 10000 nM | Activity [24]: 50%
11 | CCO/N=C(\CCN1CCN(c2ccccn2)CC1)c1ccccc1 | > 10000 nM | 128 nM | 38 nM | 28.5 nM | > 10000 nM | Activity [24]: 55%
12 | CO/N=C(/c1ccc(Cl)cc1)C(CNOC)CN1CCN(c2ccccn2)CC1 (stereo unspecified) | > 10000 nM | 164 nM | 120 nM | 206 nM | > 10000 nM | –
13 | CN1CCc2cccc3c2[C@H]1Cc1ccc(O)c(O)c1-3 [APOMORPHINE] | – | – | – | – | – | Activity [4]: 85%
14 | CO/N=C(\CCN1CCN(c2ccccn2)CC1)c1ccccc1 | > 10000 nM | 172 nM | 22.8 nM | 32 nM | > 10000 nM | Activity [4]: 77%
15 | CO/N=C(\CCN1CCN(c2ccccn2)CC1)c1cccc(C)c1 | > 10000 nM | 68.4 nM | 8 nM | 27.6 nM | > 10000 nM | –
16 | CO/N=C(\CCN1CCN(c2ccccn2)CC1)c1cccc(F)c1 | > 10000 nM | 101 nM | 13.9 nM | 44.6 nM | > 10000 nM | –
17 | Cc1cccc(C(=O)NCN2CCN(c3ccccc3C#N)CC2)c1 [PD-168,077] | > 10000 nM | – | – | – | > 10000 nM | Activity [24]: 79%
18 | CO/N=C(\CCN1CCN(c2ccccn2)CC1)c1ccccc1C | > 10000 nM | 112 nM | 11.4 nM | 74 nM | > 10000 nM | –
19 | O=c1[nH]c2ccccc2n1CCCN1CCC(n2c(=O)[nH]c3cc(Cl)ccc32)CC1 | – | – | – | – | – | Activity [27]: inactive
20 | CO/N=C(\c1ccc(Cl)cc1)C(O)CN1CCN(c2ccccn2)CC1 (stereo unspecified) | > 10000 nM | 995 nM | 113 nM | 46 nM | > 10000 nM | –
21 | CCO/N=C(\CCN1CCN(c2nccs2)CC1)c1ccccc1 | > 10000 nM | 257 nM | 168 nM | 81.8 nM | > 10000 nM | –
22 | CO/N=C(\CN1CCN(c2ccccn2)CC1)c1ccc(F)cc1 | > 10000 nM | 2530 nM | 2050 nM | 43.8 nM | > 10000 nM | Activity [24]: 77%

From ChEMBL document CHEMBL1145336, “1-aryl-3-(4-pyridine-2-ylpiperazin-1-yl)propan-1-one oximes as potent dopamine D4 receptor agonists for the treatment of erectile dysfunction” (J Med Chem, 2006)
